Test results reported in the RNAGym collection of RNA variant scans (doi:10.1126/science.aae0568).
Fewer inactive variants are shown than the library holds.

B1: tRNA (parent)
chain: GUUCCGUUGGCGUAAUGGUAACGCGUCUCCCUCCUAAGGAGAAGACUGCGGGUUCGAGUCCCGUACGGAACG

Variants of: B1
Test: yeast fitness relative to wild type (ratio to wild type); higher = fitter; tRNA-Arg(CCU), competitive growth, 37 C, YPD
Summary of the method: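 A pool of Saccharomyces cerevisiae strains, each with a tRNA-Arg(CCU) gene variant at the native genomic locus, was competed in YPD at 37°C for 24 hours across six parallel replicates. The variants had been chemically synthesised at a 3% per-site mutation rate over 69 sites, and gene amplicons before and after competition were read by 100-nucleotide paired-end sequencing. Darwinian fitness relative to wild type rested on changes in genotype frequencies. Genotypes required ≥ 100 starting reads, and estimates < 0.5 were set to 0.5.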

| Variant | yeast fitness |
| --- | --- |
| GUUCCGUUGGCGUAAUGGUAACGCGUCUCCCUCCUAAGGAGAAAACUGCCGGUUCGAGUCCCGUACGGAGCG [G44A G50C A70G] | 0.537 |
| GUUCCGUUGGCGUAAUGGUAACGCGUCUCCCUCCUAAGGAGAAGCCUGCGGGUUCGAGUCCCGUACGGAUCG [A45C A70U] | 0.862 |
| GUUCCGUUGGCGUAAUGGUAACGCGUCUCCCUCCUAAGGAGAAAACUGCGGGUUCCAGUCCCGUACGGAACG [G44A G56C] | 0.585 |
| GUUCCGUUGGCGUAAUGGUAACGCGUCUCCCUCCUAAGGAGAACACUGCGGGUUCGAGUCCCGUUCGGAACG [G44C A65U] | 0.873 |
| GUUCCGUUGGCGUAAUGGUAACGCGUCUCCCUCCUAAGGAGAAAACUGGGGGUUCGAGUCCCGUUCGGAACG [G44A C49G A65U] | 0.547 |
| GUUCCGUUGGCGUAAUGGUAACGCGUCUCCCUCCUAAGGAGAAAACUGCGGGUUCGACUCCCGUAUGGAACG [G44A G58C C66U] | 0.667 |
| GUUCCGUUGGCGUAAUGGUAACGCGUCUCCCUCCUAAGGAGAACGCUGCGGGUUCGAGUCCCGUACGGAACG [G44C A45G] | 0.958 |
| GUUCCGUUGGCGUAAUGGUAACGCGUCUCCCUCCUAAGGAGAACACUGCGGGUUCGAGUACCGUACGGAACG [G44C C60A] | 0.572 |
| GUUCCGUUGGCGUAAUGGUAACGCGUCUCCCUCCUAAGGAGAAGCUUGCGGGUUCGAGUCCCGUACGGAACG [A45C C46U] | 1.02 |
| GUUCCGUUGGCGUAAUGGUAACGCGUCUCCCUCCUAAGGAGAACACUGCGGGUUCGAGUUCCGUACGGAGCG [G44C C60U A70G] | ≤ 0.5 |
| GUUCCGUUGGCGUAAUGGUAACGCGUCUCCCUCCUAAGGAGAAAACCGCGGGUUCGAGUCCCGUACGGAACG [G44A U47C] | 0.979 |
| GUUCCGUUGGCGUAAUGGUAACGCGUCUCCCUCCUAAGGAGAACACUGUGGGUUCGAGUCCCGGACAGAACG [G44C C49U U64G G67A] | 0.512 |
| GUUCCGUUGGCGUAAUGGUAACGCGUCUCCCUCCUAAGGAGAACACCGCGGGUUCGAAUCCCGUACGGAACG [G44C U47C G58A] | 0.766 |
| GUUCCGUUGGCGUAAUGGUAACGCGUCUCCCUCCUAAGGAGAAGCCUGCGGGUUUGAGUCCCGUACGGCACG [A45C C55U A69C] | ≤ 0.5 |
| GUUCCGUUGGCGUAAUGGUAACGCGUCUCCCUCCUAAGGAGAAAAUUGCGGGUUCGAGUCCCGUACGGCACG [G44A C46U A69C] | 0.996 |
| GUUCCGUUGGCGUAAUGGUAACGCGUCUCCCUCCUAAGGAGAAAACUGCGGGUUCGAGUCCCGUACGAAACG [G44A G68A] | 0.802 |
| GUUCCGUUGGCGUAAUGGUAACGCGUCUCCCUCCUAAGGAGAACACUGCGGGUUCGAGUCCCGUACGGACCG [G44C A70C] | 0.927 |
| GUUCCGUUGGCGUAAUGGUAACGCGUCUCCCUCCUAAGGAGAACACUGCGGGUUCGAGUCCCGUACGGAUCG [G44C A70U] | 0.959 |
| GUUCCGUUGGCGUAAUGGUAACGCGUCUCCCUCCUAAGGAGAACACUACGGGUUCGAAUCCCGUACGGAACG [G44C G48A G58A] | 0.881 |

| Variant | yeast fitness |
| --- | --- |
| GUUCCGUUGGCGUAAUGGUAACGCGUCUCCCUCCUAAGGAGAACACUGCGGGUUCGAGUCCUGUAGGGAACG [G44C C62U C66G] | ≤ 0.5 |
| GUUCCGUUGGCGUAAUGGUAACGCGUCUCCCUCCUAAGGAGAAAACUGGGGGUUCGAGUCCCGUACGGAUCG [G44A C49G A70U] | ≤ 0.5 |
| GUUCCGUUGGCGUAAUGGUAACGCGUCUCCCUCCUAAGGAGAACAUUGCGGGUUCGAGUCCGGUACGGAACG [G44C C46U C62G] | 0.787 |
| GUUCCGUUGGCGUAAUGGUAACGCGUCUCCCUCCUAAGGAGAAGCCUGCGGGUUCGAGUCCCGUGUGGAACG [A45C A65G C66U] | 0.679 |
| GUUCCGUUGGCGUAAUGGUAACGCGUCUCCCUCCUAAGGAGAACACUGCGGGUCCGAGUACCGUACGGAACG [G44C U54C C60A] | ≤ 0.5 |
| GUUCCGUUGGCGUAAUGGUAACGCGUCUCCCUCCUAAGGAGAAAACUGCGGGUUCGUGUCCCGUAUGGAACG [G44A A57U C66U] | 0.547 |
| GUUCCGUUGGCGUAAUGGUAACGCGUCUCCCUCCUAAGGAGAAGCCUGCGGGUUUGAGUCCCGUACGGAACG [A45C C55U] | 0.692 |
| GUUCCGUUGGCGUAAUGGUAACGCGUCUCCCUCCUAAGGAGAAUACUGCGGGUUCGAAUCCCGUACGGAACG [G44U G58A] | 0.946 |
| GUUCCGUUGGCGUAAUGGUAACGCGUCUCCCUCCUAAGGAGAACACUGCGGGUUCGAGUCCCGUACGGCACG [G44C A69C] | 0.85 |
| GUUCCGUUGGCGUAAUGGUAACGCGUCUCCCUCCUAAGGAGAACACUGCGGGUUCGAGUCCCGUACGGUACG [G44C A69U] | 0.895 |
| GUUCCGUUGGCGUAAUGGUAACGCGUCUCCCUCCUAAGGAGAACACUGCCGGUUCGGGUCCCGUCCGGAACG [G44C G50C A57G A65C] | 0.561 |
| GUUCCGUUGGCGUAAUGGUAACGCGUCUCCCUCCUAAGGAGAACACUGGGGGUUCGAGACCCGUACGGAACG [G44C C49G U59A] | ≤ 0.5 |
| GUUCCGUUGGCGUAAUGGUAACGCGUCUCCCUCCUAAGGAGAACAGUGCGGGUUUGAGUCCCGUACGGAACG [G44C C46G C55U] | ≤ 0.5 |
| GUUCCGUUGGCGUAAUGGUAACGCGUCUCCCUCCUAAGGAGAACACUGGGGGUUCGAGUCCCGAACGGAACG [G44C C49G U64A] | ≤ 0.5 |
| GUUCCGUUGGCGUAAUGGUAACGCGUCUCCCUCCUAAGGAGAAGCCUGCGGGUUCGAGUCCCGUCCGGAACG [A45C A65C] | 0.683 |
| GUUCCGUUGGCGUAAUGGUAACGCGUCUCCCUCCUAAGGAGAAGCCUGCGGGUUCGAGUGCCGUACGGAACG [A45C C60G] | 0.603 |
| GUUCCGUUGGCGUAAUGGUAACGCGUCUCCCUCCUAAGGAGAACACUGCGGGUUCGAAUCCCGUACGGAACG [G44C G58A] | 1.02 |
| GUUCCGUUGGCGUAAUGGUAACGCGUCUCCCUCCUAAGGAGAACACUGCGGGUUCGACUCCCGUACGGAACG [G44C G58C] | 0.919 |
| GUUCCGUUGGCGUAAUGGUAACGCGUCUCCCUCCUAAGGAGAAAACUGCGGGUUCGAGUUCGGUACGGAACG [G44A C60U C62G] | 0.596 |
